APP 5'UTR act: activators of APP 5'UTR luciferase reporter, primary screen, SH-SY5Y cells | SH-SY5Y APP 5'UTR luciferase reporter, luminescence; zero percent = DMSO vehicle wells | activation, % at 2 µM | 1% of 190,000 active | AID 1276, 2008;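 active = activation above a set limit, based on mean plus 3 SD of controls, cut at about 140% in these data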
STAT3 inh: IL-6 driven STAT3 reporter inhibitors, primary screen, U3A cells, luciferase, luminescence, MLSCN library. IL-6 STAT3-luciferase reporter; host cell line lacks STAT1. inhibition, % at 5.5 µM. 0.89% of 190,000 active. AID 862, 2007;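 active = inhibition above the mean inhibition across all screened compounds plus 3 SD, cut at about 44% in these data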;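 note: 0% = DMSO only wells and 100% = 100 µM nifuroxazide control wells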
STAT1 inh: STAT1 signaling inhibitors, primary screen, cell-based, HTS, luciferase reporter; 0.35% of 200,000 active; NIH 3T3 STAT1-luciferase reporter, IFN-gamma, luminescence; inhibition, % at 5.5 µM;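 active = inhibition above a set limit, the mean inhibition across all tested compounds plus 3 SD, cut at about 34% in these data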;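 note: 0% = IFN-gamma with DMSO and 100% = IFN-gamma with 300 µM nifuroxazide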
STAT3 act: IL-6 driven STAT3 reporter potentiators, primary screen, U3A cells, luciferase, luminescence, MLSCN library; IL-6 STAT3-luciferase reporter; 100% = signal with IL-6 EC80 alone; 0.91% of 190,000 active; activation (% of control), % at 5.6 µM;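 active = activation above the screen-wide mean of compound activation plus 3 SD, cut at about 130% in these data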;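 note: 0% = background luminescence of wells with medium and substrate only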
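Assay system – human STAT1-deficient U3A cells with stable STAT3-luciferase reporter · Also added – IL-6 (33 ng/mL) · Schedule – compound 1 h, then IL-6 6 h at 37 °C · Technique – reporter luminescence signal · Evaluation – % activation versus median of IL-6-stimulated wells · Benchmarks – IL-6-only wells as 100% reference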
STAT1 activator: STAT1 signaling activators, primary screen, cell-based, HTS, luciferase reporter; activation (% of control), % at 5.5 µM; NIH 3T3 STAT1-luciferase reporter, IFN-gamma, luminescence; 100% = IFN-gamma alone, no compound; 2.6% of 200,000 active;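 active = activation above the screen-wide mean activation plus 3 SD, cut at about 130% in these data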;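 note: raw ratio to IFN-gamma control signal so 100% means no change and 0% no light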
NF-kB neuron act: activators of NF-kB expression in neurons, primary screen, cell-based, HTS; human neuronal cells, NF-kB reporter expression; active compounds read high; 1.6% of 190,000 active; fold change at 12.5 µM; in the data active = fold change above about 3.3
* marks the source's active call; other numbers are inactive results; nt = no result shown. Only some compounds are listed: those with a hit (about 5.1% of all), similar ones and a draw of the others.

SMILES	APP 5'UTR act	STAT3 inh	STAT1 inh	STAT3 act	STAT1 activator	NF-kB neuron act
Nc1ccc(CCc2nc3ccccc3o2)cc1	163.3*	16.2	-41.6	89.3	138.1*	2.96
COc1cccc(Nc2nc3ccc(OC)cc3s2)c1	194.6*	3.4	-32.8	98.5	129.3*	4.74*
CCC(=O)Nc1nc2cc(OC)ccc2s1	86.5	5.7	-44.4	99.7	140.5*	3.64*
CN1CCN(C(=O)c2ccc3c(=O)n4c(nc3c2)CCCCC4)CC1	-5.9	-4.4	-4.2	106.4	103.8	1.1
COC(c1ccccc1)c1nnc(CCC(=O)N(C)CCOc2ccccc2)o1 (stereo not given)	34.5	2.6	-37.3	102.7	134.6*	2.25
Cc1ccc(N/N=C(\C#N)C(=N)N2CCOCC2)cc1	22.1	-13.3	-41.4	113.6	137.0*	1.9
COc1ccc(C(=O)Nc2cc(OC)cc(OC)c2)cc1	125.0	24.2	-34.5	80.7	132.1*	2.54
COc1ccc2c(C)cc(Sc3nnnn3-c3ccccc3)nc2c1	-0.6	32.4	0.9	73.8	99.2	3.39*
COc1ccccc1Oc1ccc(N/C=C/C(=O)c2ccc(C)o2)cc1	92.9	10.7	-34.5	98.5	132.1*	1.7
COc1ccc(NC(=O)c2cccs2)cc1	66.0	1.9	-40.4	101.5	140.0*	3.01
Nc1cc(-c2ccc(Cl)cc2)nn1-c1ccccc1	88.3	11.0	-51.2	91.5	148.7*	2.65
COc1ccc(NC(=O)c2cccc(F)c2)cc1Cl	29.7	11.0	-32.0	96.8	129.5*	2.4
Cc1csc(NC(=O)c2ccc(C)o2)n1	69.1	-3.5	-17.1	105.2	115.3	2.09
COC(=O)c1cc2ccsc2n1Cc1nc(-c2ccc(Cl)cc2)oc1C	-8.2	3.7	-0.5	104.2	100.5	1.18
O=C(Nc1nc2ccccc2[nH]1)c1ccccc1F	-1.4	100.7*	77.7*	13.1	29.5	0.37
Cc1cccc(NC(=O)C(=O)NCC2CCCO2)c1 (stereo not given)	53.8	0.2	-40.9	103.8	136.0*	1.84
COC1(NS(=O)(=O)c2ccc(Br)cc2)C(C)=CC(=O)C=C1C	-20.2	-0.9	-5.7	106.5	103.2	1.4
O=C(/C=C/c1nc2ccccc2s1)N1CCCCCC1	118.5	9.4	-35.4	93.5	131.7*	2.58
Cc1cc(/C=N/NC(=O)c2ccncc2)c(C)n1-c1ccccc1	17.5	-16.2	-13.8	111.8	113.1	1.03
OC(COCC1CC=CCC1)Cn1cnc2ccccc21 (stereo not given)	13.0	-0.1	0.4	98.8	99.7	1.01
O=C1NC(=O)/C(=C\c2ccc(N3CCOCC3)o2)N1	3.0	7.6	2.6	95.5	97.1	1.2
CCOC(=O)c1ccc(S(=O)(=O)Nc2ccc3cn[nH]c3c2)cc1	2.4	-12.9	16.1	112.8	85.7	1.15
CC(C)c1ccc(/C=N/NC(=O)CC(=O)NCc2ccccc2)cc1	-2.1	-0.3	-5.1	111.9	103.9	1.06
O=C(NC(=S)Nc1ccc2c(c1)OCO2)c1ccccc1	170.0*	15.4	-50.6	96.3	145.6*	7.28*
Cc1sc2nc(CSCC(=O)Nc3ccccc3C#N)[nH]c(=O)c2c1C	3.7	-21.9	12.8	113.6	88.3	1.07
SMILES	APP 5'UTR act	STAT3 inh	STAT1 inh	STAT3 act	STAT1 activator	NF-kB neuron act
Cc1oc(-c2ccccc2)nc1CC(=O)O	0.6	-1.7	-0.5	101.3	98.7	1.17
Cc1cccc(OCC(=O)O/N=C(\N)c2ccccn2)c1C	71.9	-0.9	-42.6	103.6	138.4*	2.17
O=C(CN1CCCC1)Nc1ccc(NC(=O)Nc2ccccc2)cc1	51.3	0.6	-33.6	102.5	130.9*	1.66
CC1CCC/C(=C\Nc2ccc3c(c2)OCO3)C1=O (stereo not given)	0.4	-14.8	-36.5	117.4	133.2*	1.01
CN1CCN(Cc2cc(Cl)c3cccnc3c2OC(=O)c2cccs2)CC1	-3.8	-6.4	10.3	107.7	90.8	13.1*
CCOC(=O)C1(CCCc2ccccc2)CCN(C(=O)C(C)n2cncn2)CC1 (stereo not given)	1.5	11.7	-4.8	94.1	102.7	0.96
N#CCCn1cc(/C=N/NC(N)=S)c(-c2ccccc2)n1	10.6	-0.3	-1.8	101.6	100.6	1.03
CN(C)/C=C/C(=O)c1ccc(Cl)cc1Cl	5.6	-2.6	-6.5	106.2	102.8	0.9
CCOc1cccc(NC(=O)Cc2cccs2)c1	-3.0	-2.8	7.0	106.1	92.0	1.04
O=C(CSc1nnc(-c2c[nH]c3ccccc23)o1)c1ccc(-c2ccccc2)cc1	10.4	1.1	6.3	101.7	94.3	0.93
COc1cc(SC)ccc1C(=O)Nc1ccccc1C#N	-5.6	-37.8	-26.1	133.5*	124.1	1.91
Cc1[nH]n(-c2ccccc2)c(=O)c1/C=N\NC(=O)C1COc2ccccc2O1 (stereo not given)	-16.2	7.9	8.5	89.4	92.3	1.07
O=S(=O)(Cc1nc2ccccc2s1)c1ccccc1	73.2	-12.4	-41.9	115.3	138.1*	2.18
COc1ccc(NC(=O)NCCc2cccc(Cl)c2)cc1OC	16.3	14.0	1.5	95.5	98.8	1.27
COc1ccc(OCC(=O)N2CCc3c([nH]c4ccccc34)C2c2ccccn2)cc1 (stereo not given)	19.8	16.0	3.4	89.7	95.5	0.87
O=C(O)C(Cc1ccccc1)n1c(=S)[nH]c2ccccc2c1=O (stereo not given)	-3.8	-3.8	-5.4	103.7	105.7	1.1
Nn1c(SCc2ccccc2)nc2c(cnn2-c2ccccc2)c1=O	93.3	8.0	-39.2	97.6	135.0*	2.08
CCOc1ccc2nc(SC3CC(=O)N(c4ccc(OC)cc4OC)C3=O)sc2c1 (stereo not given)	7.3	12.1	-3.1	95.2	101.9	1.06
CCCCNc1nc(=S)n(-c2ccccc2)c(C)c1C(C)=O	-1.3	4.7	-7.5	100.0	103.8	1.01
Cc1ccc(C(=O)n2c(N)nc3ccccc32)cc1	34.8	103.1*	88.9*	12.0	16.6	2.73
COc1ccc(-n2ncc3c(NCc4cccs4)ncnc32)cc1	100.6	-15.1	-54.4	116.9	150.1*	3.06
Nc1ccc2c(c1)sc1ccccc12	10.6	10.8	-32.6	93.6	129.6*	2.25
COc1ccc(CCN2C(=O)C3C4C=CC(C5CC45)C3C2=O)cc1OC (stereo not given)	-7.8	7.2	6.1	96.7	92.5	1.11

Screens as filed in PubChem BioAssay.
